According to publication PMC8414988 (Pediatric blood & cancer, 2021):

Key:
[1] = system: progressive or refractory brain tumors; experiment: Tumor response assessment; assay type: in vivo, human
Procedure, shortened: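 Oral once-daily dosing, 21 of 28 days, for up to 26 courses. Response by bi-dimensional MR measurement. CR: all enhancing tumor gone. PR: ≥50% reduction. Both held ≥8 weeks on stable or decreasing corticosteroids. PD: >25% increase from smallest measurement, new lesion, or neurologic worsening. Patients receiving ≥1 dose evaluable.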

[2] = human, in vivo, 28 days
[3] = Exposure-toxicity associations; assay type: in vivo, human; settings: course 1
[4] = cited from earlier work
[5] = Plasma pharmacokinetics, non-compartmental analysis; assay type: in vivo, human; settings: for AUC(0-t) / Cmax / half-life: human, plasma, po

**Q.** For `CC(=O)c1c(C)c2cnc(Nc3ccc(N4CCNCC4)cn3)nc2n(C2CCCC2)c1=O` [palbociclib], which objective response ([1]; Stratum I and II) is on record?
**A.** Its objective response is “No patients on either stratum had an objective response”.

**Q.** What about the time on treatment ([1]; Stratum II, 3 subjects (2 at 50 mg/m^2 and 1 at 75 mg/m^2)) of the same compound?
**A.** The time on treatment was 4 courses.

**Q.** What about the time on treatment ([1]; one patient with GBM, 75 mg/m^2) of the same compound?
**A.** The time on treatment was 6 courses.

**Q.** What about the time on treatment ([1]; one patient with anaplastic ependymoma, Stratum I, 75 mg/m^2) of the same compound?
**A.** Its time on treatment is 18 courses.

**Q.** And the “Dose limiting toxicities observed” value [2]?
**A.** Its value is “grade 4 neutropenia and grade 3 thrombocytopenia and dehydration”.

**Q.** And the “association of pharmacokinetic variables with thrombocytopenia or lymphopenia” value [3]?
**A.** Its value is “No association was found”.

**Q.** And the permeability [4]?
**A.** The permeability was “high permeability”.

**Q.** And the “Cmax (mean ± SD)” value ([5]; 50 mg/m^2 oral, Day 1 (single dose), N=7)?
**A.** The value was 69.3 ± 43.7 ng/mL.

**Q.** And the “AUC0-Tlast (mean ± SD)” value ([5]; 75 mg/m^2 oral, Day 21 (repeated doses), N=17)?
**A.** The value was 2219 ± 1086 ng·h/mL.

**Q.** What about the AUC(0-t) ([5]; 50 mg/m2, AUC0-Tlast (median (range)), 50 mg/m^2 oral, Day 1 (single dose), N=7) of the same compound?
**A.** The AUC(0-t) was 1160 ng·h/mL.

**Q.** What about the AUC(0-t) ([5]; 50 mg/m2, AUC0-Tlast (median (range)), 50 mg/m^2 oral, Day 21 (repeated doses), N=6) of the same compound?
**A.** The AUC(0-t) was 1230 ng·h/mL.

**Q.** What about the Cmax ([5]; 50 mg/m2, Cmax (median (range)), 50 mg/m^2 oral, Day 1 (single dose), N=7) of the same compound?
**A.** The Cmax was 54.9 ng/mL.

**Q.** And the Cmax ([5]; 50 mg/m2, Cmax (median (range)), 50 mg/m^2 oral, Day 21 (repeated doses), N=6)?
**A.** Its Cmax is 77.2 ng/mL.

**Q.** And the half-life ([5]; 50 mg/m2, Half-life (median (range)), 50 mg/m^2 oral, Day 1 (single dose), N=7)?
**A.** The half-life was 13 h.

**Q.** And the half-life ([5]; 50 mg/m2, Half-life (median (range)), 50 mg/m^2 oral, Day 21 (repeated doses), N=6)?
**A.** The half-life was 17.4 h.

**Q.** And the AUC(0-t) ([5]; 75 mg/m2, AUC0-Tlast (median (range)), 75 mg/m^2 oral, Day 1 (single dose), N=21)?
**A.** The AUC(0-t) was 1830 ng·h/mL.

**Q.** What about the AUC(0-t) ([5]; 75 mg/m2, AUC0-Tlast (median (range)), 75 mg/m^2 oral, Day 21 (repeated doses), N=17) of the same compound?
**A.** Its AUC(0-t) is 2270 ng·h/mL.

**Q.** And the Cmax ([5]; 75 mg/m2, Cmax (median (range)), 75 mg/m^2 oral, Day 1 (single dose), N=21)?
**A.** Its Cmax is 94 ng/mL.

**Q.** And the half-life ([5]; 75 mg/m2, Half-life (median (range)), 75 mg/m^2 oral, Day 1 (single dose), N=21)?
**A.** Its half-life is 13.3 h.

**Q.** And the half-life ([5]; 75 mg/m2, Half-life (median (range)), 75 mg/m^2 oral, Day 21 (repeated doses), N=17)?
**A.** Its half-life is 14.4 h.

**Q.** What about the AUC(0-t) ([5]; 95 mg/m2, AUC0-Tlast (median (range)), 95 mg/m^2 oral, Day 1 (single dose), N=6) of the same compound?
**A.** Its AUC(0-t) is 2410 ng·h/mL.

**Q.** And the AUC(0-t) ([5]; 95 mg/m2, AUC0-Tlast (median (range)), 95 mg/m^2 oral, Day 21 (repeated doses), N=2)?
**A.** The AUC(0-t) was 2190 ng·h/mL.

**Q.** And the half-life ([5]; 95 mg/m2, Half-life (median (range)), 95 mg/m^2 oral, Day 1 (single dose), N=6)?
**A.** The half-life was 14.6 h.

**Q.** What about the half-life ([5]; 95 mg/m2, Half-life (median (range)), 95 mg/m^2 oral, Day 21 (repeated doses), N=2) of the same compound?
**A.** Its half-life is 11.3 h.

**Q.** What about the “dose dependence of mean Cmax and AUC0-Tlast” value ([5]; within 50 and 95 mg/m^2, single and repeated doses) of the same compound?
**A.** Its value is “increased in proportional manner”.
